Source: ChEMBL document CHEMBL1122501, “Potential antiatherosclerotic agents. 2. (Aralkylamino)- and (alkylamino) benzoic acid analogues of cetaben” (1983)

Key:
Rattus norvegicus [1] = assay: In vivo Sterol lowering activity at dose as 0.03 % of the diet.; assay type: functional
In short: (§1)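 Male CFE or CD-1 Sprague-Dawley rats, 140-150 g; 8 per control group, 4 per test group. Compound mixed into ground chow (w/w) via MeOH-CHCl3 (1:3) solution, solvent evaporated; controls got solvent-treated chow. Fed ad libitum 5 days, food intake monitored, killed fed and bled. Serum sterols and triglycerides by adapted autoanalyzer methods; mean percent of control, Student's t test.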

Rattus norvegicus [2] = assay: In vivo sterol lowering activity dosed at 0.10 % of the diet; assay type: functional; in short: as §1
Rattus norvegicus [3] = assay: In vivo triglyceride lowering activity dosed at 0.10 % of the diet; assay type: functional; in short: as §1
Rattus norvegicus [4] = assay: In vivo Sterol lowering activity at dose as 0.01 % of the diet.; assay type: functional; in short: as §1
[5] = target: T1, Sterol O-acyltransferase 1 (Rattus norvegicus) (UniProt O70536); assay: In vitro inhibitory activity against acyl coenzyme A:cholesterol acyltransferase (ACAT); design: concentration or dose not given beside the values; conditions: concentration not given here
T1 sequence (whole entry): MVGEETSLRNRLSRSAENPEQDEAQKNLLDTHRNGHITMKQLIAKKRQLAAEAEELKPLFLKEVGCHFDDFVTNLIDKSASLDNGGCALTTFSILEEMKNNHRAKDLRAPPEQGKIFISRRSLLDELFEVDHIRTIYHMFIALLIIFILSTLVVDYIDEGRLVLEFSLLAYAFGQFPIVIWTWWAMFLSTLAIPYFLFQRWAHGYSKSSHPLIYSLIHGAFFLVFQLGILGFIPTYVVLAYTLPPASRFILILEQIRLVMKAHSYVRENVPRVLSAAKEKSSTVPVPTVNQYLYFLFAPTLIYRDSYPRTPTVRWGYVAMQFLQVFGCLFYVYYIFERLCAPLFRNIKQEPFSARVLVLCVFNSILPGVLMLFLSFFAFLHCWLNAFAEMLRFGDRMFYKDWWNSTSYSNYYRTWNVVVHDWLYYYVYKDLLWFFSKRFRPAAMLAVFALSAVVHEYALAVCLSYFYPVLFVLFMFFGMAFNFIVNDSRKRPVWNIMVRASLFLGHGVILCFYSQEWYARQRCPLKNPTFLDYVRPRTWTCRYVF
In short: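 ACAT enzyme from rat adrenal homogenate in 0.2 M KH2PO4 buffer pH 7.4, 1000g 15 min 5 °C supernatant (microsomal fraction). Supernatant + BSA (50 mg/mL) + compound at final 5.2 μg/mL + buffer preincubated 10 min 37 °C; [14C]oleoyl-CoA (0.4 μCi) added, 30 min 37 °C. Lipids extracted, TLC; cholesteryl ester zone counted. Mean % inhibition vs no-compound control; Student's t test.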

Rattus norvegicus [6] = assay: In vivo triglyceride lowering activity, dosed at 0.01 % of the diet.; assay type: functional; in short: as §1
Rattus norvegicus [7] = assay: In vivo Triglyceride lowering activity at dose as 0.03 % of the diet.; assay type: functional; in short: as §1
Rattus norvegicus [8] = assay: In vivo Sterol lowering activity at dose as 0.10 % of the diet.; assay type: functional; in short: as §1
Rattus norvegicus [9] = assay: In vivo Triglyceride lowering activity at dose as 0.01 % of the diet; assay type: functional; in short: as §1
Rattus norvegicus [10] = assay: In vivo triglyceride lowering activity, dosed at 0.10 % of the diet.; assay type: functional; in short: as §1
Rattus norvegicus [11] = assay: In vivo triglyceride lowering activity, dosed at 0.03 % of the diet; assay type: functional; in short: as §1

## O=C(O)c1ccc(NCCCCCCc2ccco2)cc1
Rattus norvegicus [1]
  serum sterol level, percent of control: 87%
Rattus norvegicus [2]
  serum sterol, percent of control: 86%
Rattus norvegicus [3]
  serum triglycerides, percent of control: 51%
Rattus norvegicus [4]
  serum sterol, percent of control: 91%
[5]
  inhibition: 21%
Rattus norvegicus [6]
  Diet: 67%
Rattus norvegicus [7]
  Diet: 61%

## CCOC(=O)c1ccc(NCCc2ccc(Cl)cc2)cc1
Rattus norvegicus [8]
  serum sterol, percent of control: 97%
Rattus norvegicus [1]
  serum sterol level, percent of control: 113%
Rattus norvegicus [9]
  Diet: 70%
Rattus norvegicus [3]
  serum triglycerides, percent of control: 60%
Rattus norvegicus [4]
  serum sterol, percent of control: 115%
[5]
  inhibition: 37%
Rattus norvegicus [7]
  Diet: 90%

## CCOC(=O)c1ccc(NC(=O)/C=C/c2ccc(Cl)cc2)cc1
Rattus norvegicus [8]
  serum sterol, percent of control: 107%
Rattus norvegicus [1]
  serum sterol level, percent of control: 107%
Rattus norvegicus [10]
  Diet: 80%
Rattus norvegicus [4]
  serum sterol, percent of control: 98%
[5]
  inhibition: 51%
Rattus norvegicus [6]
  Diet: 104%
Rattus norvegicus [7]
  Diet: 110%

## O=C(O)c1ccc(NCCCCCC(O)c2ccc(Cl)cc2)cc1 (stereo not drawn)
Rattus norvegicus [8]
  serum sterol, percent of control: 86%
Rattus norvegicus [1]
  serum sterol level, percent of control: 100%
Rattus norvegicus [3]
  serum triglycerides, percent of control: 72%
Rattus norvegicus [4]
  serum sterol, percent of control: 100%
[5]
  inhibition: 30%
Rattus norvegicus [6]
  Diet: 85%
Rattus norvegicus [7]
  Diet: 90%

## O=C(O)c1ccc(NCCc2ccc(Cl)cc2)cc1
Rattus norvegicus [8]
  serum sterol, percent of control: 105%
Rattus norvegicus [1]
  serum sterol level, percent of control: 90%
Rattus norvegicus [3]
  serum triglycerides, percent of control: 67%
Rattus norvegicus [4]
  serum sterol, percent of control: 106%
[5]
  inhibition: 6%
Rattus norvegicus [6]
  Diet: 114%
Rattus norvegicus [7]
  Diet: 91%

## CCOC(=O)c1ccc(NCCCc2ccc(Cl)c(Cl)c2)cc1
Rattus norvegicus [8]
  serum sterol, percent of control: 90%
Rattus norvegicus [1]
  serum sterol level, percent of control: 98%
Rattus norvegicus [3]
  serum triglycerides, percent of control: 66%
Rattus norvegicus [4]
  serum sterol, percent of control: 86%
[5]
  inhibition: 43%
Rattus norvegicus [6]
  Diet: 90%
Rattus norvegicus [7]
  Diet: 98%

## O=C(O)Cc1ccc(NCCCc2ccc(Cl)cc2)cc1
Rattus norvegicus [8]
  serum sterol, percent of control: 82%
Rattus norvegicus [1]
  serum sterol level, percent of control: 85%
Rattus norvegicus [3]
  serum triglycerides, percent of control: 61%
Rattus norvegicus [4]
  serum sterol, percent of control: 83%
[5]
  inhibition: 9%
Rattus norvegicus [6]
  Diet: 111%
Rattus norvegicus [7]
  Diet: 95%

## Nc1ccccc1CCCNc1ccc(C(=O)O)cc1
Rattus norvegicus [8]
  serum sterol, percent of control: 84%
Rattus norvegicus [1]
  serum sterol level, percent of control: 96%
Rattus norvegicus [10]
  Diet: 92%
Rattus norvegicus [4]
  serum sterol, percent of control: 121%
[5]
  inhibition: 15%
Rattus norvegicus [6]
  Diet: 99%
Rattus norvegicus [7]
  Diet: 84%

## COc1ccc(CCCNc2ccc(C(=O)O)cc2)cc1
Rattus norvegicus [1]
  serum sterol level, percent of control: 86%
Rattus norvegicus [2]
  serum sterol, percent of control: 70%
Rattus norvegicus [10]
  Diet: 91%
Rattus norvegicus [4]
  serum sterol, percent of control: 89%
[5]
  inhibition: 38%
Rattus norvegicus [6]
  Diet: 82%
Rattus norvegicus [7]
  Diet: 89%

## CCOC(=O)c1ccc(NC(=O)CCCCCc2ccc(Cl)cc2)cc1
Rattus norvegicus [8]
  serum sterol, percent of control: 99%
Rattus norvegicus [1]
  serum sterol level, percent of control: 101%
Rattus norvegicus [10]
  Diet: 104%
Rattus norvegicus [4]
  serum sterol, percent of control: 93%
[5]
  inhibition: 42%
Rattus norvegicus [6]
  Diet: 96%
Rattus norvegicus [7]
  Diet: 95%

## CCOC(=O)c1ccc(NCCCc2ccco2)cc1
Rattus norvegicus [8]
  serum sterol, percent of control: 101%
Rattus norvegicus [1]
  serum sterol level, percent of control: 94%
Rattus norvegicus [10]
  Diet: 83%
Rattus norvegicus [4]
  serum sterol, percent of control: 96%
[5]
  inhibition: 56%
Rattus norvegicus [6]
  Diet: 90%
Rattus norvegicus [7]
  Diet: 96%

## O=C(O)c1ccc(N(CCCc2ccc(Cl)cc2)CCCc2ccc(Cl)cc2)cc1
Rattus norvegicus [8]
  serum sterol, percent of control: 98%
Rattus norvegicus [1]
  serum sterol level, percent of control: 84%
Rattus norvegicus [10]
  Diet: 85%
Rattus norvegicus [4]
  serum sterol, percent of control: 98%
[5]
  inhibition: 33%
Rattus norvegicus [6]
  Diet: 126%
Rattus norvegicus [7]
  Diet: 91%

## O=C(/C=C/c1ccc(Cl)cc1)Nc1ccc(C(=O)O)cc1
Rattus norvegicus [8]
  serum sterol, percent of control: 120%
Rattus norvegicus [1]
  serum sterol level, percent of control: 100%
Rattus norvegicus [10]
  Diet: 116%
Rattus norvegicus [4]
  serum sterol, percent of control: 100%
[5]
  inhibition: 41%
Rattus norvegicus [6]
  Diet: 94%
Rattus norvegicus [7]
  Diet: 109%

## O=C(O)c1ccc(NCCCc2ccccc2[N+](=O)[O-])cc1
Rattus norvegicus [1]
  serum sterol level, percent of control: 83%
Rattus norvegicus [2]
  serum sterol, percent of control: 83%
Rattus norvegicus [3]
  serum triglycerides, percent of control: 77%
Rattus norvegicus [4]
  serum sterol, percent of control: 88%
[5]
  inhibition: 2%
Rattus norvegicus [6]
  Diet: 84%
Rattus norvegicus [7]
  Diet: 103%

## O=C(OCC(O)CO)c1ccc(NCCCc2ccccc2)cc1 (stereo not drawn)
Rattus norvegicus [1]
  serum sterol level, percent of control: 85%
Rattus norvegicus [2]
  serum sterol, percent of control: 74%
Rattus norvegicus [9]
  Diet: 57%
Rattus norvegicus [3]
  serum triglycerides, percent of control: 49%
Rattus norvegicus [4]
  serum sterol, percent of control: 90%
[5]
  inhibition: 21%
Rattus norvegicus [7]
  Diet: 92%

## CCOC(=O)Cc1ccc(NCCCc2ccc(Cl)cc2)cc1
Rattus norvegicus [11]
  serum triglycerides, percent of control: 126%
Rattus norvegicus [8]
  serum sterol, percent of control: 91%
Rattus norvegicus [1]
  serum sterol level, percent of control: 91%
Rattus norvegicus [10]
  Diet: 67%
Rattus norvegicus [4]
  serum sterol, percent of control: 103%
[5]
  inhibition: 91%
Rattus norvegicus [6]
  Diet: 119%

## CCOC(=O)c1ccc(NC(=O)CCc2ccc(Cl)cc2)cc1
Rattus norvegicus [8]
  serum sterol, percent of control: 99%
Rattus norvegicus [1]
  serum sterol level, percent of control: 107%
Rattus norvegicus [9]
  Diet: 85%
Rattus norvegicus [3]
  serum triglycerides, percent of control: 66%
Rattus norvegicus [4]
  serum sterol, percent of control: 101%
[5]
  inhibition: 30%
Rattus norvegicus [7]
  Diet: 101%

## O=C(O)c1cccc(NCCCc2ccc(Cl)cc2)c1
Rattus norvegicus [8]
  serum sterol, percent of control: 92%
Rattus norvegicus [1]
  serum sterol level, percent of control: 89%
Rattus norvegicus [3]
  serum triglycerides, percent of control: 37%
Rattus norvegicus [4]
  serum sterol, percent of control: 103%
[5]
  inhibition: 0%
Rattus norvegicus [6]
  Diet: 80%
Rattus norvegicus [7]
  Diet: 93%

## O=C(O)c1ccc(NCCCc2c(Cl)cccc2Cl)cc1
Rattus norvegicus [8]
  serum sterol, percent of control: 106%
Rattus norvegicus [10]
  Diet: 82%
[5]
  inhibition: 21%

## CCOC(=O)c1ccc(NCCCc2ccccc2N)cc1
Rattus norvegicus [8]
  serum sterol, percent of control: 98%
Rattus norvegicus [1]
  serum sterol level, percent of control: 96%
Rattus norvegicus [3]
  serum triglycerides, percent of control: 69%
Rattus norvegicus [4]
  serum sterol, percent of control: 103%
[5]
  inhibition: 43%
Rattus norvegicus [6]
  Diet: 83%
Rattus norvegicus [7]
  Diet: 97%

## CCOC(=O)c1ccc(NCCCCCC(=O)c2ccc(Cl)cc2)cc1
Rattus norvegicus [11]
  serum triglycerides, percent of control: 56%
Rattus norvegicus [8]
  serum sterol, percent of control: 99%
Rattus norvegicus [1]
  serum sterol level, percent of control: 92%
Rattus norvegicus [10]
  Diet: 79%
Rattus norvegicus [4]
  serum sterol, percent of control: 98%
[5]
  inhibition: 50%
Rattus norvegicus [6]
  Diet: 76%

## CCOC(=O)c1ccc(NCc2cccs2)cc1
Rattus norvegicus [1]
  serum sterol level, percent of control: 98%
Rattus norvegicus [4]
  serum sterol, percent of control: 104%
[5]
  inhibition: 44%
Rattus norvegicus [6]
  Diet: 94%
Rattus norvegicus [7]
  Diet: 78%
